In paper PMC5632222 (Journal of pharmaceutical and biomedical analysis, 2017):

Columns and labels:
[1] = Stability of VX-970 in stock solution; type: physicochemical
[2] = type: in vitro ADME; conditions: bile spiked human plasma, room temperature 4 h
How it was run: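 Bile from treated animals, containing the direct glucuronide, was spiked into human plasma. Parent compound was quantitated by LC-MS/MS before and after 4 h at room temperature. Bile was also spiked into phosphate buffers at pH 5, 6, 7, 8 and 9 with the same 4 h room-temperature hold. The glucuronide was monitored via the 639.5>433.5 channel.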

[3] = test system: pooled female rat microsomes; assay: Glucuronidation incubation in permeabilized rat microsomes; type: in vitro ADME
How it was run: (§1)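 Pooled liver microsomes (human for line 1, female rat for line 2), permeabilized with 25 µg/mL alamethicin at 0.25 mg/mL protein in 0.1 M phosphate pH 7.4, 50 mM Tris-HCl, 10 mM MgCl₂. Test compound at 5,000 ng/mL; started with […]. Sampled at 0 and 60 min, quenched in acetonitrile, run in triplicate. LC-MS/MS read parent and the 639.5>433.5 glucuronide channel.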

[4] = Plasma pharmacokinetics in a patient after IV infusion of VX-970; type: in vivo, human
How it was run: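 One patient received a 1 h IV infusion at 60 mg/m², with blood sampled from 0 to 72 h. Plasma (50 µL) was spiked with deuterated internal standard, precipitated with acetonitrile, diluted with water and run by positive-ESI MRM LC-MS/MS. Calibration spanned 3–5000 ng/mL, and the glucuronide channel was also monitored. PK parameters were derived non-compartmentally.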

[5] = test system: pooled human liver microsomes; assay: Glucuronidation incubation in permeabilized human microsomes; type: in vitro ADME
How it was run: as §1

[6] = Stability of VX-970 in human plasma; type: in vitro ADME
How it was run: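 Test compound was spiked into human plasma at QC levels of 5, 150 and 4000 ng/mL, in triplicate. Long-term stability: 8 months at -80 °C, read against freshly prepared standard curves. Freeze/thaw: 3 cycles, frozen at -80 °C and thawed on separate days, compared with fresh samples. Bench stability: 4 h at room temperature. Quantitation was by LC-MS/MS with deuterated internal standard.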

[7] = one patient, 1 h IV infusion 60 mg/m^2, non-compartmental

Stability (%) ([1]; stock solution 8 months, −80 °C, 100,000 ng/mL): 95.7%
Stability (%) ([1]; stock solution 6 h, ambient temp, 100,000 ng/mL): 96.7%
VX-970 concentrations in bile spiked plasma, % stable [2]: 96.5%
Metabolite in the 639.3>433.5 m/z glucuronide channel ([3]; rat microsome incubation of VX-970): No metabolite was observed
Drug remaining in the incubation mixture ([3]; rat microsomes 0.25 mg/mL, 5,000 ng/mL VX-970, UDPGA, 60 min): 87.5%
AUC(0-inf) ([4]; human, plasma, iv, 60 mg/m^2): 2500 ng·h/mL
AUC(0-t) ([4]; human, plasma, iv, 60 mg/m^2): 2430 ng·h/mL
Cmax ([4]; human, plasma, iv, 60 mg/m^2): 343 ng/mL
half-life ([4]; human, plasma, iv, 60 mg/m^2): 14 h
Cl [4, 7]: 24.0 L/h/m^2
Vss [4, 7]: 386 L/m^2
Drug remaining in the incubation mixture ([5]; human microsomes 0.25 mg/mL, 5,000 ng/mL VX-970, UDPGA, 60 min): 99.9%
Glucuronidation ([5]; permeabilized human microsomes, 5,000 ng/mL VX-970, 60 min): no glucuronidation
recovery at 8 months ([6]; human, plasma): 92.2 to 100%
Stability (%) ([6]; plasma 3 freeze-thaw cycles, −80 °C, QCH 4000 ng/mL): 98.1%
Stability (%) ([6]; plasma 3 freeze-thaw cycles, −80 °C, QCL 5 ng/mL): 98.1%
Stability (%) ([6]; plasma 3 freeze-thaw cycles, −80 °C, QCM 150 ng/mL): 99.6%
Stability (%) ([6]; plasma 8 months, −80 °C, QCH 4000 ng/mL): 96.2%
Stability (%) ([6]; plasma 8 months, −80 °C, QCL 5 ng/mL): 92.2%
Stability (%) ([6]; plasma 8 months, −80 °C, QCM 150 ng/mL): 100.1%
Stability (%) ([6]; plasma 4 h, ambient temp., QCH 4000 ng/mL): 100.2%
Stability (%) ([6]; plasma 4 h, ambient temp., QCL 5 ng/mL): 96.2%
Stability (%) ([6]; plasma 4 h, ambient temp., QCM 150 ng/mL): 96.0%
SMILES: CNCc1ccc(-c2cc(-c3nc(-c4ccc(S(=O)(=O)C(C)C)cc4)cnc3N)on2)cc1 [VX-970]
